This series deals with Male Wistar rats. Description: DEN model of hepatic fibrosis and inflammation, body weight and liver histology. It is filed as in vivo, rat. Particulars: for collagen proportional area (CPA), Sirius Red: weekly 100 mg/kg i.p. A digest of the protocol:
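Male Wistar rats (190–220 g at start) got weekly i.p. DEN 100 mg/kg in PBS for 4 weeks, or PBS only as controls, and were sampled 1 or 7 days after the last dose. Formalin-fixed, paraffin-embedded 5 μm liver sections were stained with H&E, Sirius Red, and fibrin antibody (1:25). A pathologist scored modified Ishak HAI; CPA was the % Sirius Red area. Values are mean ± standard error, compared by t-test.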

The record followed here is PMC7935409 (Investigative radiology, 2020).

On to `CCN(CC)N=O` [DEN, diethylnitrosamine], for which, for the setting “1 day post DEN”, the “HAI score for inflammation (0 – 4)” value was determined as 3.54 ± 0.14; the “fibrin immunostaining, area stained” value is recorded as 3.56 ± 1.35; the “fibrosis Ishak score (0 – 6)” value was 3.62 ± 0.31; the “collagen proportional area (CPA), Sirius Red” value worked out at 3.14 ± 1.27%. Where the note is “7 days post DEN”, the “HAI score for inflammation (0 – 4)” value is reported as 1.61 ± 0.16; the “fibrin immunostaining, area stained” value amounted to 1.02 ± 0.58; the “fibrosis Ishak score (0 – 6)” value was 3.82 ± 0.25; the “collagen proportional area (CPA), Sirius Red” value was determined as 3.30 ± 0.65%.
